According to ChEMBL document CHEMBL1143122, “Novel analogs of D-e-MAPP and B13. Part 1: synthesis and evaluation as potential anticancer agents” (Bioorg Med Chem, 2008):

Experiments:
SNB-19 = experiment: Antiproliferative activity against human SNB19 cells after 48 hrs; format: functional; details: SNB-19, 48 h
Outline: (§1)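 NCI 60-cell screen. Cells were grown in RPMI 1640 with 5% FBS and 2 mM L-glutamine, then plated at 5,000–40,000 cells/well according to doubling time and preincubated for 24 h at 37 °C in 5% CO2. Compounds were dissolved in DMSO at 400× the top final concentration and tested at five 10-fold dilutions from 10−4 to 10−8 M for 48 h. Growth was read spectrophotometrically; GI50 is 50% net protein reduction.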

RPMI-8226 = experiment: Antiproliferative activity against human RPMI8226 cells after 48 hrs; format: functional; details: RPMI-8226, 48 h; outline: as §1
DU-145 = experiment: Antiproliferative activity against human DU145 cells after 48 hrs; format: functional; details: DU-145, 48 h; outline: as §1
CAKI-1 = experiment: Antiproliferative activity against human CAKI1 cells after 48 hrs; format: functional; details: CAKI-1, 48 h; outline: as §1
UACC-257 = experiment: Antiproliferative activity against human UACC257 cells after 48 hrs; format: functional; details: UACC-257, 48 h
Outline: (§2)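 NCI 60-cell-line screen. Lines grown in RPMI 1640 with 5% fetal bovine serum and 2 mM L-glutamine, plated at 5,000–40,000 cells/well according to doubling time, left 24 h at 37 °C in 5% CO2. Drug stocks in DMSO at 400-fold the top final concentration. Five 10-fold dilutions, 10−4 to 10−8 M, incubated 48 h. Growth read spectrophotometrically as net protein; GI50 taken as 50% reduction.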

HCT-116 = experiment: Antiproliferative activity against human HCT116 cells after 48 hrs; format: functional; details: HCT-116, 48 h; outline: as §1
KM12 = experiment: Antiproliferative activity against human KM12 cells after 48 hrs; format: functional; details: Homo sapiens, KM12, 48 h; outline: as §1
SK-OV-3 = experiment: Antiproliferative activity against human SKOV3 cells after 48 hrs; format: functional; details: SK-OV-3, 48 h; outline: as §1
UACC-62 = experiment: Antiproliferative activity against human UACC62 cells after 48 hrs; format: functional; details: UACC-62, 48 h; outline: as §2
OVCAR-3 = experiment: Antiproliferative activity against human OVCAR-3 cells after 48 hrs; format: functional; details: OVCAR-3, 48 h; outline: as §1
SN12C = experiment: Antiproliferative activity against human SN12C cells after 48 hrs; format: functional; outline: as §1
T47D = experiment: Antiproliferative activity against human T47D cells after 48 hrs; format: functional; outline: as §2
NCI-H322M = experiment: Antiproliferative activity against human NCI-H322M cells after 48 hrs; format: functional; outline: as §1
SF-295 = experiment: Antiproliferative activity against human SF295 cells after 48 hrs; format: functional; details: SF-295, 48 h; outline: as §1
SW-620 = experiment: Antiproliferative activity against human SW620 cells after 48 hrs; format: functional; details: SW-620, 48 h; outline: as §2
TK-10 = experiment: Antiproliferative activity against human TK10 cells after 48 hrs; format: functional; details: TK-10, 48 h; outline: as §2
CCRF-CEM = experiment: Antiproliferative activity against human CCRF-CEM cells after 48 hrs; format: functional; outline: as §1
NCI-H226 = experiment: Antiproliferative activity against human NCI-H226 cells after 48 hrs; format: functional; details: NCI-H226, 48 h; outline: as §1
PC-3 = experiment: Antiproliferative activity against human PC3 cells after 48 hrs; format: functional; details: PC-3, 48 h; outline: as §1
M14 = experiment: Antiproliferative activity against human M14 cells after 48 hrs; format: functional; details: M14, 48 h; outline: as §1
HCC 2998 = experiment: Antiproliferative activity against human HCC2998 cells after 48 hrs; format: functional; details: HCC 2998, 48 h; outline: as §1
A498 = experiment: Antiproliferative activity against human A498 cells after 48 hrs; format: functional; details: A498, 48 h; outline: as §1
MDA-MB-435 = experiment: Antiproliferative activity against human MDA-MB-435 cells after 48 hrs; format: functional; details: Homo sapiens, MDA-MB-435, 48 h; outline: as §1
LOX IMVI = experiment: Antiproliferative activity against human LOXIMVI cells after 48 hrs; format: functional; outline: as §1
SK-MEL-2 = experiment: Antiproliferative activity against human SKMEL2 cells after 48 hrs; format: functional; details: SK-MEL-2, 48 h; outline: as §1
HOP-62 = experiment: Antiproliferative activity against human HOP62 cells after 48 hrs; format: functional; details: HOP-62, 48 h; outline: as §1
A549 = experiment: Antiproliferative activity against human A549 cells after 48 hrs; format: functional; details: A549, 48 h; outline: as §1
MCF7 = experiment: Antiproliferative activity against human MCF7 cells after 48 hrs; format: functional, cell-based; details: MCF7, 48 h
NCI-H522 = experiment: Antiproliferative activity against human NCI-H522 cells after 48 hrs; format: functional; details: NCI-H522, 48 h; outline: as §1
HT-29 = experiment: Antiproliferative activity against human HT29 cells after 48 hrs; format: functional; details: HT-29, 48 h; outline: as §1
HCT-15 = experiment: Antiproliferative activity against human HCT15 cells after 48 hrs; format: functional; details: Homo sapiens, HCT-15, 48 h; outline: as §1
RXF 393 = experiment: Antiproliferative activity against human RXF393 cells after 48 hrs; format: functional; details: RXF 393, 48 h; outline: as §1
[1] = read-out: Log LC50 (the source's name) (converted)

Structure (SMILES): CCCCCCCCCCCCCCN[C@H](CO)[C@H](O)c1ccc([N+](=O)[O-])cc1.Cl
- GI50 (SNB-19): 1.74 µM
- TGI (SNB-19; read-out: Log TGI (converted)): 3.55 µM
- GI50 (RPMI-8226): 2.19 µM
- CC50 (RPMI-8226; [1]): > 100 µM
- TGI (RPMI-8226; read-out: Log TGI (converted)): 4.68 µM
- GI50 (DU-145): 1.55 µM
- CC50 (DU-145; [1]): 5.37 µM
- TGI (DU-145; read-out: Log TGI (converted)): 2.88 µM
- GI50 (CAKI-1): 7.59 µM
- CC50 (CAKI-1; [1]): 67.6 µM
- TGI (CAKI-1; read-out: Log TGI (converted)): 24 µM
- GI50 (UACC-257): 4.27 µM
- CC50 (UACC-257; [1]): 93.3 µM
- TGI (UACC-257; read-out: Log TGI (converted)): 20.9 µM
- GI50 (HCT-116): 1.95 µM
- LC50 (HCT-116): 6.17 µM
- TGI (HCT-116; read-out: Log TGI (converted)): 3.47 µM
- GI50 (KM12): 1.86 µM
- CC50 (KM12; [1]): 6.17 µM
- TGI (KM12; read-out: Log TGI (converted)): 3.39 µM
- GI50 (SK-OV-3): 8.91 µM
- CC50 (SK-OV-3; [1]): 79.4 µM
- TGI (SK-OV-3; read-out: Log TGI (converted)): 27.5 µM
- GI50 (UACC-62): 6.46 µM
- LC50 (UACC-62): 75.9 µM
- TGI (UACC-62; read-out: Log TGI (converted)): 24 µM
- GI50 (OVCAR-3): 8.13 µM
- LC50 (OVCAR-3): 100 µM
- TGI (OVCAR-3; read-out: Log TGI (converted)): 30.9 µM
- GI50 (SN12C): 2.19 µM
- LC50 (50% net cell kill) (SN12C): > 100 µM
- TGI (SN12C; read-out: Log TGI (converted)): 4.79 µM
- GI50 (T47D): 3.8 µM
- CC50 (T47D; [1]): 87.1 µM
- TGI (T47D; read-out: Log TGI (converted)): 14.1 µM
- GI50 (NCI-H322M): 4.79 µM
- CC50 (NCI-H322M; [1]): 42.7 µM
- TGI (NCI-H322M; read-out: Log TGI (converted)): 14.8 µM
- GI50 (SF-295): 2.24 µM
- LC50 (SF-295): 9.77 µM
- TGI (SF-295; read-out: Log TGI (converted)): 4.68 µM
- GI50 (SW-620): 2 µM
- LC50 (concentration killing 50% of cells) (SW-620): 100 µM
- TGI (SW-620; read-out: Log TGI (converted)): 4.68 µM
- GI50 (TK-10): 10.5 µM
- CC50 (TK-10; [1]): 66.1 µM
- TGI (TK-10; read-out: Log TGI (converted)): 26.3 µM
- GI50 (CCRF-CEM): 2 µM
- TGI (CCRF-CEM; read-out: Log TGI (converted)): 3.98 µM
- GI50 (NCI-H226): 10.5 µM
- CC50 (NCI-H226; [1]): 100 µM
- TGI (NCI-H226; read-out: Log TGI (converted)): 34.7 µM
- GI50 (PC-3): 1.74 µM
- TGI (PC-3; read-out: Log TGI (converted)): 3.16 µM
- GI50 (M14): 2.04 µM
- LC50 (M14): 6.92 µM
- TGI (M14; read-out: Log TGI (converted)): 3.72 µM
- GI50 (HCC 2998): 2.4 µM
- CC50 (HCC 2998; [1]): 29.5 µM
- TGI (HCC 2998; read-out: Log TGI (converted)): 5.62 µM
- GI50 (A498): 6.76 µM
- CC50 (A498; [1]): 93.3 µM
- TGI (A498; read-out: Log TGI (converted)): 26.9 µM
- GI50 (MDA-MB-435): 1.91 µM
- LC50 (MDA-MB-435): 5.75 µM
- TGI (MDA-MB-435; read-out: Log TGI (converted)): 3.31 µM
- GI50 (LOX IMVI): 1.74 µM
- LC50 (LOX IMVI): 6.03 µM
- TGI (LOX IMVI; read-out: Log TGI (converted)): 3.24 µM
- GI50 (SK-MEL-2): 3.31 µM
- LC50 (SK-MEL-2): > 100 µM
- TGI (SK-MEL-2; read-out: Log TGI (converted)): 8.13 µM
- GI50 (HOP-62): 1.91 µM
- CC50 (HOP-62; [1]): 6.31 µM
- TGI (HOP-62; read-out: Log TGI (converted)): 3.47 µM
- GI50 (A549): 3.55 µM
- CC50 (A549; [1]): > 100 µM
- TGI (A549; read-out: Log TGI (converted)): 19.5 µM
- GI50 (MCF7): 1.91 µM
- TGI (MCF7; read-out: Log TGI (converted)): 3.47 µM
- GI50 (NCI-H522): 2 µM
- TGI (NCI-H522; read-out: Log TGI (converted)): 3.98 µM
- GI50 (HT-29): 1.86 µM
- TGI (HT-29; read-out: Log TGI (converted)): 3.47 µM
- GI50 (HCT-15): 1.86 µM
- TGI (HCT-15; read-out: Log TGI (converted)): 3.47 µM
- GI50 (RXF 393): 1.82 µM
- CC50 (RXF 393; [1]): 8.32 µM
- TGI (RXF 393; read-out: Log TGI (converted)): 3.89 µM
